# Screening results deposited in PubChem by Broad Institute.
# Only some compounds are listed: those with a hit (about 2.9% of all), similar ones and a draw of the others.
# CAL PDZ FP-1 = CAL PDZ peptide-binding inhibitors, primary screen, biochemical, fluorescence polarization, Cer-tagged CAL PDZ, HTS; purified CAL PDZ, TMR-peptide fluorescence polarization, 1 h; inhibition, % at 20 µM; 0.02% of 330,000 active;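 active = highest replicate inhibition of at least 40%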
#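 material = purified tagged CAL PDZ domain construct (CerCALP) | buffer or medium = sodium phosphate/NaCl buffer pH 7.4 with TCEP, IgG, Thesit | reagent = TMR-labelled reporter peptide T*-PRC34 bound in PDZ groove | incubation = 1 h room-temperature incubation prior to read | measured by = fluorescence polarization (mP) | evaluation = percent inhibition from loss of millipolarization | control set = unlabelled peptide and DMSO controls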
# CAL PDZ FP-2 = untagged CAL PDZ binding inhibitors, primary screen, biochemical, fluorescence polarization, HTS. purified CAL PDZ, TMR-peptide fluorescence polarization, 1 h. inhibition, % at 24.9 µM. 0.92% of 300,000 active. AID 602252, 2012;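 active = mean inhibition of at least 30% with at least half of replicates also reaching 30%; inconclusive = no clear call, values can overlap the other calls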
# ERAP1 HTS inh = human ERAP1 aminopeptidase inhibitors, primary screen, biochemical, single point, plate reader; Endoplasmic reticulum aminopeptidase 1 (Homo sapiens), Q9NZ08; recombinant ERAP1, Leu-AMC fluorescence, 60 min; inhibition, % at 10.7 µM; 0.15% of 340,000 active;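 active = mean replicate inhibition of at least 30%, or all replicates individually reaching that 30% level; inactive = mean below 30% and not every replicate reaching it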
# S100A4 MyoIIA = inhibitors of S100A4-myosin IIA peptide binding, primary screen, biochemical, fluorescence polarization, TAMRA-MyoIIA peptide; Protein S100-A4 (Homo sapiens), P26447; inhibition, % at 10.7 µM; AID 652163, 2013; 0.14% of 360,000 active;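 active = mean inhibition of at least 70% across replicates, with every replicate also reaching that level; inconclusive = mean inhibition reaches 70% but some replicates fall short; inactive = mean inhibition below 70%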
# Target sequence (P26447 whole entry, looked up): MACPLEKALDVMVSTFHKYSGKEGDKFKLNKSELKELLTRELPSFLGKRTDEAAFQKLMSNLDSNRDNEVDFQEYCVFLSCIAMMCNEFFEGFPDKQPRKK
#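 System – human S100A4 monomer protein, biochemical binding assay · Buffer or medium – Calcium-containing HEPES buffer, pH 7.2 · Timing – 5 min between mix addition and reading · Also added – TAMRA-labelled myosin IIA heavy-chain peptide probe, 5 nM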
# SIRT5 block = SIRT5 desuccinylase inhibitors, primary screen, biochemical, fluorescence imaging, single point, set 5 | Purified SirT5, succinyl-peptide AMC, trypsin-coupled fluorescence | inhibition, % at 15 µM | NAD-dependent protein deacylase sirtuin-5, mitochondrial (Homo sapiens), Q9NXA8 | 1.1% of 330,000 active; in the data active = inhibition above about 15%; inconclusive = no clear call, values can overlap the other calls
# Target sequence (Q9NXA8 whole entry, looked up): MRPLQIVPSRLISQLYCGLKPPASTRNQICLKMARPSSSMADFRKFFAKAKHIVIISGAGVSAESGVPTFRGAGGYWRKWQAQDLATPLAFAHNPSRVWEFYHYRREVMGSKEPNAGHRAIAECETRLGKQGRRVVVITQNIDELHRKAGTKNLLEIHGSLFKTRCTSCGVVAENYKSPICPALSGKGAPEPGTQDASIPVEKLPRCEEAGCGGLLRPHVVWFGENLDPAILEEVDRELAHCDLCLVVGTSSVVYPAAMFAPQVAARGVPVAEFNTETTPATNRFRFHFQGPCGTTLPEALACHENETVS
# DENV2 CPE = inhibitors of DENV2 cytopathic effect, primary screen, cell-based, plate reader, single concentration. CPE inhibition, % at 9.99 µM. 1.7% of 350,000 active. DENV2-infected cells, cytopathic effect rescue; in the data active = CPE inhibition above about 20%, passing the limit was not always enough; inconclusive = no clear call, values can overlap the other calls; tested in BHK-21 cells
# Numbers stand for hits; i = inactive; ? = inconclusive; nt = not tested or not shown; + = active, no number; ! = repeats disagree.
SMILES,CAL PDZ FP-1,CAL PDZ FP-2,ERAP1 HTS inh,S100A4 MyoIIA,SIRT5 block,DENV2 CPE
O=C(c1cccc(F)c1)N1C[C@@H]2[C@H](c3ccccc31)[C@@H](CO)N2C(=O)C1CCCC1,nt,nt,i,i,i,i
CCCNC(=O)C[C@@H]1CC[C@@H]2[C@H](COc3ccc(NC(=O)c4cc(C)on4)cc3C(=O)N2C)O1,nt,nt,i,i,i,i
COc1cccc(S(=O)(=O)N(C)C[C@@H]2Oc3cc(C4=CCCCC4)ccc3S(=O)(=O)N([C@H](C)CO)C[C@@H]2C)c1,nt,nt,i,i,26,i
COc1ccc(S(=O)(=O)N2CCC(C(=O)N[C@H](C(=O)N3CCCC3)C(C)C)CC2)cc1,i,94,i,i,i,i
Cc1noc(C)c1S(=O)(=O)N(C)C[C@@H]1OCCCC[C@@H](C)Oc2ccc(NC(=O)Cc3ccccc3)cc2C(=O)N([C@H](C)CO)C[C@H]1C,nt,nt,i,i,i,i
C[C@@H]1CN([C@H](C)CO)C(=O)c2cc(NS(C)(=O)=O)ccc2O[C@@H](C)CCCCO[C@@H]1CN(C)C,nt,nt,i,i,i,i
CO[C@H]1CN(C)C(=O)c2ccc(NC(=O)C3CCCC3)cc2OC[C@@H](C)N(CCC(F)(F)F)C[C@H]1C,nt,nt,i,i,i,i
COc1ccc(CN2CCC(n3nccc3NC(=O)C3CC3)CC2)c(OC)c1OC,i,71,i,i,i,i
O=C1OC(c2ccccc2)(N(Nc2ccccc2)c2ccccc2)c2ccccc21 (stereo unspecified),nt,nt,i,i,i,23.9
COCC#Cc1ccc([C@H]2[C@H](CO)N3CCCCN(S(=O)(=O)c4ccc(OC)cc4)C[C@@H]23)cc1,nt,nt,i,i,i,62
COc1ccc(CN(C)C[C@@H]2Oc3ccc(NC(=O)Cc4ccccc4)cc3C(=O)N([C@@H](C)CO)C[C@H]2C)cc1,nt,nt,i,i,i,i
COC(=O)c1cc(S(=O)(=O)NCCc2ccc(SC)cc2)c[nH]1,i,76,i,i,i,i
C[C@H]1CN([C@@H](C)CO)S(=O)(=O)c2ccc(C3=CCCC3)cc2O[C@H]1CN(C)S(=O)(=O)c1ccc(F)cc1,nt,nt,i,i,i,i
CCc1ccc(C(=O)CSc2nnc(C3CC3)n2C2CC2)cc1,i,i,i,i,i,i
COc1ccc(OC)c(NC2c3ncccc3C(=O)N2Cc2ccco2)c1 (stereo unspecified),i,i,i,i,16.0,i
C[C@H](CO)N1C[C@H](C)[C@@H](CN(C)C)Oc2ccc(NC(=O)c3ccncc3)cc2C1=O,nt,nt,i,i,i,i
O=C1c2c(O)ccc(O)c2C(=O)c2c(NCCNCCO)ccc(NCCNCCO)c21,i,i,39!,i,i,i
C[C@H]1CN([C@@H](C)CO)C(=O)Cc2cc(NS(=O)(=O)c3cn(C)cn3)ccc2O[C@H]1CN(C)Cc1ccc2c(c1)OCO2,nt,nt,nt,nt,nt,i
CCCNC(=O)[C@@H]1[C@@H](CO)[C@@H]2Cn3c(ccc(C4=CCCC4)c3=O)[C@H]1N2C(C)=O,nt,nt,i,i,i,i
CCCCn1c(N)c(N(CCOC)C(=O)c2cc(-c3ccc(OC)c(OC)c3)nc3ccccc23)c(=O)[nH]c1=O,i,i,36.6,i,i,i
O=C(NNS(=O)(=O)c1ccccc1)c1ccccc1-n1cccc1,i,41.4,i,i,i,i
C[C@@H]1CCCCO[C@@H](CN(C)S(C)(=O)=O)[C@H](C)CN([C@@H](C)CO)C(=O)c2cc(NC(=O)Cc3ccccc3)ccc2O1,nt,nt,i,i,i,52
N#C[C@H]1N[C@H](CO)[C@H]1c1ccc(C#Cc2ccc(F)cc2)cc1,nt,nt,i,i,i,55
COCCn1c(SCc2ccc(F)cc2)nc2ccccc2c1=O,i,+,i,i,i,i
CCC(=O)Nc1ccc2c(c1)OC[C@@H](C)N(C(=O)Cc1ccccn1)C[C@@H](C)[C@@H](OC)CN(C)C2=O,nt,nt,i,i,i,i
SMILES,CAL PDZ FP-1,CAL PDZ FP-2,ERAP1 HTS inh,S100A4 MyoIIA,SIRT5 block,DENV2 CPE
CC(=O)N1[C@@H](CO)[C@@H](c2ccccc2)C12CN(C(=O)c1ccccn1)C2,nt,nt,i,i,i,i
COCC(=O)N(C)C[C@@H]1Oc2ncc(C#Cc3ccc(OC)cc3)cc2C(=O)N([C@@H](C)CO)C[C@H]1C,nt,nt,i,i,i,68
Cc1cc(N)n(-c2ccc(Oc3ccccc3)c(S(=O)(=O)O)c2)n1,i,i,i,i,47.5,i
Cc1noc(C)c1NC(=O)N[C@@H]1CC[C@H](CC(=O)N2CCCCC2)O[C@H]1CO,nt,nt,i,i,i,i
CCCNC(=O)C[C@@H]1C[C@@H]2c3cc(NC(=O)c4ccc5c(c4)OCO5)ccc3O[C@@H]2[C@@H](CO)O1,nt,nt,nt,nt,nt,i
CO[C@H]1CN(C)C(=O)c2cc(NS(C)(=O)=O)ccc2OC[C@H](C)N(C(=O)CN(C)C)C[C@@H]1C,nt,nt,i,i,i,64
CCCNC(=O)C[C@@H]1CC[C@H]2[C@@H](COC[C@@H](O)CN2CC2CCCCC2)O1,nt,nt,i,i,i,i
Cc1ccc(-n2c(CSc3nc(C)cc(C)n3)nnc2SCC(=O)NCc2ccco2)cc1,i,104,nt,nt,nt,nt
O=C1NCC(=O)N2[C@@H]1C[C@@H](C(=O)NCc1ccc(F)cc1)[C@H]2c1ccc(O)cc1,nt,nt,i,i,i,i
COc1ccc2c3c(n(C)c2c1)[C@@H](CO)N(S(C)(=O)=O)CC31CCN(CC2CCCC2)CC1,nt,nt,i,i,i,56
OC[C@@H]1[C@H](c2ccccc2)C2(CN(Cc3nccs3)C2)N1CCC(F)(F)F,nt,nt,i,i,i,25
C#CCNC(=O)C1=C[C@H](c2ccc(C#C)cc2)C[C@H](OCCCCO)O1,nt,nt,i,i,i,i
COc1ccc(S(=O)(=O)N(C)C[C@H]2OCCCC[C@@H](C)Oc3ccc(NS(=O)(=O)c4ccc(C)cc4)cc3C(=O)N([C@@H](C)CO)C[C@H]2C)cc1,nt,nt,i,i,24,i
CC(C)C1CC(=O)NC(SCC(=O)Nc2ccc(Br)cc2)=C1C#N (stereo unspecified),i,57,nt,nt,nt,nt
O=C(CN1CCCCC1)N=Nc1c(O)[nH]c2ccccc12,i,41,i,i,i,i
CCC(C)(C)n1nnnc1C(c1cc2cc(C)ccc2[nH]c1=O)N1CCCc2ccccc21 (stereo unspecified),nt,i,i,i,17,i
O=C(C[C@@H]1CC[C@@H]2[C@H](COC[C@H](O)CN2C(=O)c2ccc3c(c2)OCO3)O1)NCCN1CCCC1,nt,nt,i,i,i,30.5
